The source made the active and inactive calls. No cut-off for these calls is given here.
Columns and labels:
ACHN [1] = assay: Induction of apoptosis in human ACHN cells assessed as early apoptotic cells at 2 uM after 24 hrs by Annexin V-FITC/propidium iodide staining based flow cytometric method (reference value: 0%); format: functional
Summary of the method: (§1)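 ACHN cells are treated at 1, 2 and 4 μM for 24, 48 and 72 h. Cells are then double-stained with annexin V-FITC and propidium iodide and analysed by flow cytometry. Early apoptotic, late apoptotic, necrotic and viable fractions are quantified.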

ACHN [2] = assay: Induction of apoptosis in human ACHN cells assessed as viable cells at 2 uM after 24 hrs by Annexin V-FITC/propidium iodide staining based flow cytometric method (reference value: 100%); format: functional; settings: read-out: Activity; summary of the method: as §1
ACHN [3] = assay: Cytotoxicity against human ACHN cells after 72 hrs by CCK8 assay; format: functional, cell-based
Summary of the method: (§2)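 Renal cancer lines ACHN, 786-O and OS-RC-2; cell viability read by CCK-8 assay, with sorafenib as positive control.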

786-0 = assay: Cytotoxicity against human 786-O cells after 72 hrs by CCK8 assay; format: functional, cell-based; settings: 786-0, 72 h; summary of the method: as §2
OS-RC-2 = assay: Cytotoxicity against human OS-RC2 cells after 72 hrs by CCK8 assay; format: functional, cell-based; settings: OS-RC-2, 72 h; summary of the method: as §2
HepG2 = assay: Cytotoxicity against human HepG2 cells after 6 days by MTT assay; format: functional, cell-based; settings: HepG2, 144 h
Summary of the method: (§3)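 HepG-2 and SGC7901 cells; growth inhibition read by MTT method, with 5-fluorouracil as positive control.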

SGC-7901 = assay: Cytotoxicity against human SGC7901 cells after 6 days by MTT assay; format: functional, cell-based; settings: SGC-7901, 144 h; summary of the method: as §3
Escherichia coli = assay: Antimicrobial activity against Escherichia coli ATCC 25922 after 24 hrs by serial dilution method; format: functional; settings: ATCC 25922, 24 h
Summary of the method: (§4)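 Serial broth dilution in 96-well microtiter plates. Compounds and controls are dissolved in DMSO as stock. Bacteria are grown overnight at 37 °C, then diluted to 10^6 cfu/mL. E. coli and S. aureus are grown in Luria–Bertani broth. P. multocida and E. rhusiopathiae are grown in trypticase soy broth with 10% calf serum. Plates are incubated at 37 °C for 24 h and read at 630 nm.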

Staphylococcus aureus = assay: Antimicrobial activity against Staphylococcus aureus subsp. aureus Rosenbach ATCC 25923 after 24 hrs by serial dilution method; format: functional; settings: Rosenbach ATCC 25923, 24 h; summary of the method: as §4
[4] = system: Erysipelothrix rhusiopathiae; assay: Antimicrobial activity against Erysipelothrix rhusiopathiae ATCC 19414 after 24 hrs by serial dilution method; format: functional; settings: ATCC 19414, 24 h; summary of the method: as §4
Pasteurella multocida = assay: Antimicrobial activity against Pasteurella multocida subsp. multocida ATCC 43137 after 24 hrs by serial dilution method; format: functional; settings: ATCC 43137, 24 h; summary of the method: as §4
ACHN [5] = assay: Cell cycle arrest in human ACHN cells at 1 to 4 uM after 24 to 72 hrs by propidium iodide staining based flow cytometric method; format: functional
ACHN [6] = assay: Induction of apoptosis in human ACHN cells assessed as viable cells at 1 uM after 24 hrs by Annexin V-FITC/propidium iodide staining based flow cytometric method (reference value: 100%); format: functional; settings: read-out: Activity; summary of the method: as §1
ACHN [7] = assay: Induction of apoptosis in human ACHN cells assessed as early apoptotic cells at 1 uM after 24 hrs by Annexin V-FITC/propidium iodide staining based flow cytometric method (reference value: 0%); format: functional; summary of the method: as §1
ACHN [8] = assay: Induction of apoptosis in human ACHN cells assessed as late apoptotic cells at 1 uM after 24 hrs by Annexin V-FITC/propidium iodide staining based flow cytometric method (reference value: 0%); format: functional; summary of the method: as §1
ACHN [9] = assay: Induction of apoptosis in human ACHN cells assessed as necrotic cells at 1 uM after 24 hrs by Annexin V-FITC/propidium iodide staining based flow cytometric method (reference value: 0%); format: functional; summary of the method: as §1
ACHN [10] = assay: Induction of apoptosis in human ACHN cells assessed as late apoptotic cells at 2 uM after 24 hrs by Annexin V-FITC/propidium iodide staining based flow cytometric method (reference value: 0%); format: functional; summary of the method: as §1
ACHN [11] = assay: Induction of apoptosis in human ACHN cells assessed as necrotic cells at 2 uM after 24 hrs by Annexin V-FITC/propidium iodide staining based flow cytometric method (reference value: 0%); format: functional; summary of the method: as §1
ACHN [12] = assay: Induction of apoptosis in human ACHN cells assessed as viable cells at 4 uM after 24 hrs by Annexin V-FITC/propidium iodide staining based flow cytometric method (reference value: 100%); format: functional; settings: read-out: Activity; summary of the method: as §1
ACHN [13] = assay: Induction of apoptosis in human ACHN cells assessed as early apoptotic cells at 4 uM after 24 hrs by Annexin V-FITC/propidium iodide staining based flow cytometric method (reference value: 0%); format: functional; summary of the method: as §1
ACHN [14] = assay: Induction of apoptosis in human ACHN cells assessed as late apoptotic cells at 4 uM after 24 hrs by Annexin V-FITC/propidium iodide staining based flow cytometric method (reference value: 0%); format: functional; summary of the method: as §1
ACHN [15] = assay: Induction of apoptosis in human ACHN cells assessed as necrotic cells at 4 uM after 24 hrs by Annexin V-FITC/propidium iodide staining based flow cytometric method (reference value: 0%); format: functional; summary of the method: as §1
ACHN [16] = assay: Induction of apoptosis in human ACHN cells assessed as viable cells at 1 uM after 48 hrs by Annexin V-FITC/propidium iodide staining based flow cytometric method (reference value: 100%); format: functional; settings: read-out: Activity; summary of the method: as §1
ACHN [17] = assay: Induction of apoptosis in human ACHN cells assessed as early apoptotic cells at 1 uM after 48 hrs by Annexin V-FITC/propidium iodide staining based flow cytometric method (reference value: 0%); format: functional; summary of the method: as §1
ACHN [18] = assay: Induction of apoptosis in human ACHN cells assessed as late apoptotic cells at 1 uM after 48 hrs by Annexin V-FITC/propidium iodide staining based flow cytometric method (reference value: 0%); format: functional; summary of the method: as §1
ACHN [19] = assay: Induction of apoptosis in human ACHN cells assessed as necrotic cells at 1 uM after 48 hrs by Annexin V-FITC/propidium iodide staining based flow cytometric method (reference value: 0%); format: functional; summary of the method: as §1
ACHN [20] = assay: Induction of apoptosis in human ACHN cells assessed as viable cells at 2 uM after 48 hrs by Annexin V-FITC/propidium iodide staining based flow cytometric method (reference value: 100%); format: functional; settings: read-out: Activity; summary of the method: as §1
ACHN [21] = assay: Induction of apoptosis in human ACHN cells assessed as early apoptotic cells at 2 uM after 48 hrs by Annexin V-FITC/propidium iodide staining based flow cytometric method (reference value: 0%); format: functional; summary of the method: as §1
ACHN [22] = assay: Induction of apoptosis in human ACHN cells assessed as late apoptotic cells at 2 uM after 48 hrs by Annexin V-FITC/propidium iodide staining based flow cytometric method (reference value: 0%); format: functional; summary of the method: as §1
ACHN [23] = assay: Induction of apoptosis in human ACHN cells assessed as necrotic cells at 2 uM after 48 hrs by Annexin V-FITC/propidium iodide staining based flow cytometric method (reference value: 0%); format: functional; summary of the method: as §1
ACHN [24] = assay: Induction of apoptosis in human ACHN cells assessed as viable cells at 4 uM after 48 hrs by Annexin V-FITC/propidium iodide staining based flow cytometric method (reference value: 100%); format: functional; settings: read-out: Activity; summary of the method: as §1
ACHN [25] = assay: Induction of apoptosis in human ACHN cells assessed as early apoptotic cells at 4 uM after 48 hrs by Annexin V-FITC/propidium iodide staining based flow cytometric method (reference value: 0%); format: functional; summary of the method: as §1
ACHN [26] = assay: Induction of apoptosis in human ACHN cells assessed as late apoptotic cells at 4 uM after 48 hrs by Annexin V-FITC/propidium iodide staining based flow cytometric method (reference value: 0%); format: functional; summary of the method: as §1
ACHN [27] = assay: Induction of apoptosis in human ACHN cells assessed as necrotic cells at 4 uM after 48 hrs by Annexin V-FITC/propidium iodide staining based flow cytometric method (reference value: 0%); format: functional; summary of the method: as §1
ACHN [28] = assay: Induction of apoptosis in human ACHN cells assessed as viable cells at 1 uM after 72 hrs by Annexin V-FITC/propidium iodide staining based flow cytometric method (reference value: 100%); format: functional; settings: read-out: Activity; summary of the method: as §1
ACHN [29] = assay: Induction of apoptosis in human ACHN cells assessed as early apoptotic cells at 1 uM after 72 hrs by Annexin V-FITC/propidium iodide staining based flow cytometric method (reference value: 0%); format: functional; summary of the method: as §1
ACHN [30] = assay: Induction of apoptosis in human ACHN cells assessed as late apoptotic cells at 1 uM after 72 hrs by Annexin V-FITC/propidium iodide staining based flow cytometric method (reference value: 0%); format: functional; summary of the method: as §1
ACHN [31] = assay: Induction of apoptosis in human ACHN cells assessed as necrotic cells at 1 uM after 72 hrs by Annexin V-FITC/propidium iodide staining based flow cytometric method (reference value: 0%); format: functional; summary of the method: as §1
ACHN [32] = assay: Induction of apoptosis in human ACHN cells assessed as viable cells at 2 uM after 72 hrs by Annexin V-FITC/propidium iodide staining based flow cytometric method (reference value: 100%); format: functional; settings: read-out: Activity; summary of the method: as §1
ACHN [33] = assay: Induction of apoptosis in human ACHN cells assessed as early apoptotic cells at 2 uM after 72 hrs by Annexin V-FITC/propidium iodide staining based flow cytometric method (reference value: 0%); format: functional; summary of the method: as §1
ACHN [34] = assay: Induction of apoptosis in human ACHN cells assessed as late apoptotic cells at 2 uM after 72 hrs by Annexin V-FITC/propidium iodide staining based flow cytometric method (reference value: 0%); format: functional; summary of the method: as §1
ACHN [35] = assay: Induction of apoptosis in human ACHN cells assessed as necrotic cells at 2 uM after 72 hrs by Annexin V-FITC/propidium iodide staining based flow cytometric method (reference value: 0%); format: functional; summary of the method: as §1
ACHN [36] = assay: Induction of apoptosis in human ACHN cells assessed as viable cells at 4 uM after 72 hrs by Annexin V-FITC/propidium iodide staining based flow cytometric method (reference value: 100%); format: functional; settings: read-out: Activity; summary of the method: as §1
ACHN [37] = assay: Induction of apoptosis in human ACHN cells assessed as early apoptotic cells at 4 uM after 72 hrs by Annexin V-FITC/propidium iodide staining based flow cytometric method (reference value: 0%); format: functional; summary of the method: as §1
ACHN [38] = assay: Induction of apoptosis in human ACHN cells assessed as late apoptotic cells at 4 uM after 72 hrs by Annexin V-FITC/propidium iodide staining based flow cytometric method (reference value: 0%); format: functional; summary of the method: as §1
ACHN [39] = assay: Induction of apoptosis in human ACHN cells assessed as necrotic cells at 4 uM after 72 hrs by Annexin V-FITC/propidium iodide staining based flow cytometric method (reference value: 0%); format: functional; summary of the method: as §1

Compound: C=C(/C=N/O)[C@]1(OC)C[C@@]2(C)C(=CC1=O)C=C[C@H](OC(=O)/C=C/C(C)=C/[C@@H](C)CC)[C@@H]2C
- Activity (ACHN [1]): 0.8%
- viability at 2 µM (ACHN [2]): 91.4%
- IC50 (ACHN [3]): 3.1 µM
- IC50 (786-0): 27 µM
- IC50 (OS-RC-2): > 50 µM
- IC50 (HepG2): 5.9 µM
- IC50 (SGC-7901): 17 µM
- MIC (Escherichia coli): > 100 µg/mL
- MIC (Staphylococcus aureus): > 100 µg/mL
- MIC [4]: > 100 µg/mL
- MIC (Pasteurella multocida): > 100 µg/mL
- Activity (ACHN [5]): inactive
- viability at 1 µM (ACHN [6]): 93.2%
- Activity (ACHN [7]): 0.6%
- Activity (ACHN [8]): 0.7%
- Activity (ACHN [9]): 5.5%
- Activity (ACHN [10]): 0.7%
- Activity (ACHN [11]): 7.2%
- viability at 4 µM (ACHN [12]): 76%
- Activity (ACHN [13]): 1.1%
- Activity (ACHN [14]): 1.1%
- Activity (ACHN [15]): 21.8%
- viability at 1 µM (ACHN [16]): 91.4%
- Activity (ACHN [17]): 1.3%
- Activity (ACHN [18]): 1.2%
- Activity (ACHN [19]): 6%
- viability at 2 µM (ACHN [20]): 87.1%
- Activity (ACHN [21]): 2.3%
- Activity (ACHN [22]): 1.3%
- Activity (ACHN [23]): 9.3%
- viability at 4 µM (ACHN [24]): 50%
- Activity (ACHN [25]): 19.2%
- Activity (ACHN [26]): 11.3%
- Activity (ACHN [27]): 19.5%
- viability at 1 µM (ACHN [28]): 90.8%
- Activity (ACHN [29]): 1.8%
- Activity (ACHN [30]): 1.1%
- Activity (ACHN [31]): 6.2%
- viability at 2 µM (ACHN [32]): 80.5%
- Activity (ACHN [33]): 6.8%
- Activity (ACHN [34]): 3.8%
- Activity (ACHN [35]): 9%
- viability at 4 µM (ACHN [36]): 6.9%
- Activity (ACHN [37]): 83.8%
- Activity (ACHN [38]): 8.5%
- Activity (ACHN [39]): 0.8%

— ChEMBL document CHEMBL4145582, “Cytotoxic and Antibacterial Eremophilane Sesquiterpenes from the Marine-Derived Fungus Cochliobolus lunatus SCSIO41401” (J Nat Prod, 2018)
